This is an account of results in ChEMBL document CHEMBL3259661, “Identification of a neuroprotective and selective butyrylcholinesterase inhibitor derived from the natural alkaloid evodiamine” (Eur J Med Chem, 2014).

SMILES strings stand for the structures. Active and inactive are the calls of the source. The rule behind the calls is not given here. Where only a bound is given, the exact number is not on record here.

In series [1] the target is Cholinesterase (Equus caballus, UniProt P81908). The experiment in a line: (§1) Inhibition of equine serum BChE by Ellman's method. In outline: (§2)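 Ethanol stocks diluted into assay, highest final concentration 10^-4 M. For curves, at least five concentrations (normally 10^-4 to 10^-9 M), each in triplicate; at least 3 independent determinations.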
Sequence of Cholinesterase (P81908 whole entry): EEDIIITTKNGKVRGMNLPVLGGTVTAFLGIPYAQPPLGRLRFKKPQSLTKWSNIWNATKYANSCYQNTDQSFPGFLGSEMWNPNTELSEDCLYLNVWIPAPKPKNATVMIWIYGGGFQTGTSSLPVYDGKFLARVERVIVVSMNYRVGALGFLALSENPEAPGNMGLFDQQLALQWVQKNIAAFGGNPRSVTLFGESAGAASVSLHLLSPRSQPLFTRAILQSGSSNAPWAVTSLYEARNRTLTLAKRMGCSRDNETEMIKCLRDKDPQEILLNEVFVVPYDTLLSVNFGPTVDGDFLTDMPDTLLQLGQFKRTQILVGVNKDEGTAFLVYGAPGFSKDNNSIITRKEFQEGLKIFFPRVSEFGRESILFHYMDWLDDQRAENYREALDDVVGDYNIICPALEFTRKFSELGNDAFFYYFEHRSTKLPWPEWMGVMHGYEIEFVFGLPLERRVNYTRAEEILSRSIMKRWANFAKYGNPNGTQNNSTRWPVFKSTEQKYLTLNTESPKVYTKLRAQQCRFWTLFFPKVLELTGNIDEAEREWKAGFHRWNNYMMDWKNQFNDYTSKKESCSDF
For orientation: DTNB colorimetry detects thiols as they appear.

In series [2] the target is Acetylcholinesterase (Electrophorus electricus, UniProt O42275). Briefly: Inhibition of electric eel AChE by Ellman's method. Put shortly: as §2
Sequence of Acetylcholinesterase (O42275 whole entry): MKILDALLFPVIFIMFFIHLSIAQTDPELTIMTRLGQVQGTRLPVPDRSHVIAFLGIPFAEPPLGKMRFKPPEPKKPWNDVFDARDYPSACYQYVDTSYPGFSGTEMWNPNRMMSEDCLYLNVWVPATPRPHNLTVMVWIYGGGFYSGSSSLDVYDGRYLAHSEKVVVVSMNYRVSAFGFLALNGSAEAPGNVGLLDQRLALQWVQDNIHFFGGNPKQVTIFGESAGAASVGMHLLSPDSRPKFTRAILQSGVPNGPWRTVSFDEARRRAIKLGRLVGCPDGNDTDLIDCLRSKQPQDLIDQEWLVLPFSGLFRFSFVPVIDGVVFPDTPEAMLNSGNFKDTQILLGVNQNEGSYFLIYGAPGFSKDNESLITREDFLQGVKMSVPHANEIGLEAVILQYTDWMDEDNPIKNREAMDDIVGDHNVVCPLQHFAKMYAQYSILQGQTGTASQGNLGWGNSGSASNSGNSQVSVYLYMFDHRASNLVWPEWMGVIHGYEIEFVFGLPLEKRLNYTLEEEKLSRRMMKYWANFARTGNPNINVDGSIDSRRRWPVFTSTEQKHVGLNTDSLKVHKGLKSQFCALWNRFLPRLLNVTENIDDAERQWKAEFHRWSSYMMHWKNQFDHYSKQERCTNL
In series [3] the target is Cholinesterase (Equus caballus) (UniProt P81908). Briefly: Inhibition of equine serum BChE at 10 uM by Ellman's method.
Sequence of Cholinesterase (Equus caballus) (P81908 whole entry): as the sequence (P81908 whole entry) above
The target in series [4] is Acetylcholinesterase (Electrophorus electricus) (UniProt O42275). The experiment in a line: Inhibition of electric eel AChE at 10 uM by Ellman's method.
Sequence of Acetylcholinesterase (Electrophorus electricus) (O42275 24-633 limits assumed): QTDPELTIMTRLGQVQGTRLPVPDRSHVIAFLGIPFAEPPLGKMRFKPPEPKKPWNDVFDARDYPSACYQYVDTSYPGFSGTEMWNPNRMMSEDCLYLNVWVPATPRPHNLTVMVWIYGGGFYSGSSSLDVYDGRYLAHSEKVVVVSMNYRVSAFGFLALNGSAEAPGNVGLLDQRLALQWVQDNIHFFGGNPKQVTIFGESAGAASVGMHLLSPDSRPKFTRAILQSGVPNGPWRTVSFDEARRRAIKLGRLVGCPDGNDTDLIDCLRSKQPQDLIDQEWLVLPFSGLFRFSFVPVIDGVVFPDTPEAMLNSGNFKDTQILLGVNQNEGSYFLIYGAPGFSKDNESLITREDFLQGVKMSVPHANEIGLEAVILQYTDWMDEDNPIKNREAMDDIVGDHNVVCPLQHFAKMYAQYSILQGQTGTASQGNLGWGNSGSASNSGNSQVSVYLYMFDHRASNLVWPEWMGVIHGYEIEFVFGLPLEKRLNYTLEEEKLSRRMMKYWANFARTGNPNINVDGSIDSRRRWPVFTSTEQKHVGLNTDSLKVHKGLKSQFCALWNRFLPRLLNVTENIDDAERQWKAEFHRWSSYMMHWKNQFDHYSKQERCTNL
Series [5] can be described thus: Selectivity ratio of IC50 for Electrophorus electricus acetylcholinesterase to IC50 for equine serum butyrylcholinesterase. Put shortly:
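Ratio IC50(AChE)/IC50(BChE), with both IC50s from Ellman assays (electric eel AChE, equine serum BChE, 25 °C, 412 nm, at least five concentrations in triplicate, at least 3 independent determinations).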

The test system of series [6] is HT-22. Briefly: Neuroprotection against glutamate challenged mouse HT22 cells assessed as reduction in cell viability at 5 uM after 48 hrs by MTT assay. The class given is functional, cell-based. (In general: Tetrazolium dyes change colour on reduction, which living cells bring about.)
Series [7] concerns the target Cholinesterase (Equus caballus) (UniProt P81908). Described as §1. The following applies: TDE = time-dependent effect. In outline: as §2
Series [8] is described as follows: Antioxidant activity in phosphate buffer assessed as scavenging activity against peroxy radicals at pH 7.4 by ORAC-FL method relative to trolox. The format is functional. Put shortly:
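ORAC-FL in 75 mM phosphate buffer pH 7.4, 37 °C; sample with fluorescein (300 nM final) preincubated 15 min, then AAPH (12 mM final) added; fluorescence read every 60 s for 90 min (ex 485/em 535 nm). Blank and Trolox calibration in each assay; AUC from blank-normalised decay curves; expressed as Trolox equivalents.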

For series [9], the target named is Cholinesterase (Equus caballus) (UniProt P81908). The experiment in a line: Binding affinity to equine serum BChE assessed as compound-enzyme complex stability. Put shortly:
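Kinetic study on equine serum BChE with time-dependent inhibition followed to steady state (60 min); equilibrium constant of inhibitor–BChE complex (K_C) and carbamoylation rate constant (k3) determined.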

The test system of series [10] is HT-22. The experiment in a line: Neurotoxicity against mouse HT22 cells assessed as reduction in cell viability at 1 to 10 uM […] by MTT assay. The class given is toxicity, cell-based. The conditions noted are these: ht-22, 10 µM.
Series [11] has as its system HT-22. Briefly: Neurotoxicity against mouse HT22 cells assessed as reduction in cell viability at 25 uM […] by MTT assay. The conditions noted are these: ht-22, 25 µM. The class given is toxicity, cell-based.
Series [12] relates to HT-22. The experiment in a line: Neuroprotection against glutamate challenged mouse HT22 cells assessed as reduction in cell viability at 1 to 25 uM after 48 hrs by MTT assay. The format is functional, cell-based. Put shortly:
(§3)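 Murine hippocampal HT-22 cells grown in high-glucose DMEM + 10% heat-inactivated FCS, 37 °C, 5% CO2. Seeded 5 × 10³/well, cultured 24 h, then 24 h with compound (DMSO stock, final DMSO ≤0.1%) plus 5 mM glutamate. MTT (4 mg/mL stock diluted 1:10) for 3 h, 10% SDS lysis, absorbance 560 nm next day. Viability as % of untreated control. Means ± SD, ≥3 independent experiments.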

The test system of series [13] is HT-22. Briefly: Neuroprotection against glutamate challenged mouse HT22 cells assessed as reduction in cell viability at 5 to 10 uM after 48 hrs by MTT assay. The format is functional, cell-based. In outline:
as §3

The target of series [14] is Acetylcholinesterase (Electrophorus electricus) (UniProt O42275). The experiment in a line: Inhibition of electric eel AChE at 100 uM by Ellman's method.
Series [15] concerns the target Cholinesterase (Equus caballus) (UniProt P81908). Briefly: Inhibition of equine serum BChE at 100 uM by Ellman's method.
Series [16] concerns HT-22. The experiment in a line: Neurotoxicity against mouse HT22 cells assessed as reduction in cell viability at 1 to 25 uM […] by MTT assay. The class given is toxicity, cell-based. The following applies: ht-22, 25 µM.

Take `CN1c2ccc(OC(=O)NCc3ccccc3)cc2C(=O)N2CCc3c([nH]c4ccccc34)C21` (stereo not given): the 50% inhibitory concentration (IC50) in series [1] and in [2] was > 10 µM throughout. Moreover, the inhibition – broadly, the relative decrease from the control value, in per cent – amounted to 15% in [3] and 10% in series [4].
On to `CCNC(=O)Oc1ccc2c(c1)CN1CCc3c([nH]c4ccccc34)C1N2C` (stereo not given), for which the half-inhibitory concentration (IC50) (as a rule, the concentration that gives 50% inhibition) in [1] was 1.03 µM; in series [2] it was > 10 µM. Besides, the Ratio IC50 in [5] is > 9.71. Further, the inhibition in [3] was 5.99%; in series [4] it was 26%.
Consider `O=c1c(O)c(-c2ccc(O)c(O)c2)oc2cc(O)cc(O)c12`, for which the outcome in series [6] was Active.
In the case of `CCCCNC(=O)Oc1ccc2c(c1)CN1CCc3c([nH]c4ccccc34)C1N2C` (stereo not given), the IC50 is 3.97 µM in series [1] and > 10 µM in series [2]. For the same compound, in series [5], the Ratio IC50 is > 2.52. Further, the values for the inhibition in [3] and in series [4] were 5.4% and 47%, respectively.
Take `CCNC(=O)Oc1ccc2c(c1)C(=O)N1CCc3c([nH]c4ccccc34)C1N2C` (stereo not given): the half-maximal inhibitory concentration (IC50) in series [1] and in series [2] was > 10 µM each time. For the same compound, the inhibition in series [3] stood at 21%; in [4], 15%.
With `CN1c2ccc(OCc3ccccc3)cc2C(=O)N2CCc3c([nH]c4ccccc34)C21` (stereo not given), the half-maximal inhibitory concentration (IC50) was found to be 0.88 µM in series [1] and 3.01 µM in series [2]. The Ratio IC50 in series [5] was 3.42. The inhibition in [3] worked out at 6.07%; in [4], 5.52%.
As to `CC(C)c1ccc(NC(=O)Oc2ccc3c(c2)C(=O)N2CCc4c([nH]c5ccccc45)C2N3C)cc1` (stereo not given), the concentration for half-maximal inhibition (IC50) in [1] and in series [2] was > 10 µM throughout. The inhibition in [3] amounted to 7%; in [4], 14%.
As to `CNC(=O)Oc1ccc2c(c1)[C@]1(C)CCN(C)[C@@H]1N2C`, the inhibition in series [3] is 7.22%; in series [4] it was 8.11%.
In the case of `COc1cccc(NC(=O)Oc2ccc3c(c2)C(=O)N2CCc4c([nH]c5ccccc45)C2N3C)c1` (stereo not given), the IC50 in series [1] and in series [2] was > 10 µM each time. The values for the inhibition in [3] and in series [4] were 3% and 15%, respectively.
Turning to `CN1c2ccccc2C(=O)N2CCc3c([nH]c4ccccc34)C21` (stereo not given), the values for the IC50 in series [1] and in series [2] were 4.62 µM and > 10 µM, respectively. Moreover, the Ratio IC50 in [5] was > 2.16. Besides, the inhibition in series [3] was determined as 5.34%; in [4] it was 37%.
In the case of `CCCCNC(=O)Oc1ccc2c(c1)C(=O)N1CCc3c([nH]c4ccccc34)C1N2C` (stereo not given), the IC50 in series [1] and in [2] was > 10 µM each time. Besides, the inhibition came out at 12% in series [3] and 10% in [4].
On to `CCCCCCCNC(=O)Oc1ccc2c(c1)CN1CCc3c([nH]c4ccccc34)C1N2C` (stereo not given), for which the inhibition result was “tde” in series [7], 7.11% in [3] and 17% in series [4]. The IC50 in [1] was 0.077 µM; in series [2], > 10 µM. For the same compound, the Ratio IC50 in [5] is > 130. Further, in [8], the ORAC value (Trolox equivalents) is 1.75. Also, in series [9], the K worked out at 492 nM. Also, the values for the Activity entry in [10] and in series [11] were “Non-toxic” and “Toxic”, respectively. Moreover, the outcome in series [12] was Active.
Consider `CN1c2ccc(O)cc2C(=O)N2CCc3c([nH]c4ccccc34)C21` (stereo not given), for which the concentration for half-maximal inhibition (IC50) in series [1] and in [2] was > 100 µM in each case. The inhibition in series [4] was 29%.
As for `CN1c2ccccc2CN2CCc3c([nH]c4ccccc34)C21` (stereo not given), the 50% inhibitory concentration (IC50) in series [1] is 2.68 µM; in series [2], > 10 µM. Further, in series [5], the Ratio IC50 is > 3.73. Further, the ORAC value (Trolox equivalents) in series [8] was 2.32. Besides, the inhibition in series [3] was 5.57%; in series [4] it was 24%. Besides, in [13], the result was Active.
As to `CC(C)c1ccc(NC(=O)Oc2ccc3c(c2)CN2CCc4c([nH]c5ccccc45)C2N3C)cc1` (stereo not given), the IC50 in series [1] and in series [2] was > 10 µM each time. Moreover, the results for the inhibition in series [3] and in series [4] were 41% and 13%, respectively.
Regarding `COc1cccc(NC(=O)Oc2ccc3c(c2)CN2CCc4c([nH]c5ccccc45)C2N3C)c1` (stereo not given), the IC50 in series [1] and in [2] was > 10 µM each time. In addition, the results for the inhibition in [3] and in series [4] were 30% and 19%, respectively.
Regarding `CN1c2ccc(O)cc2CN2CCc3c([nH]c4ccccc34)C21` (stereo not given), the figures for the IC50 in series [1] and in [2] were 19.3 µM and > 100 µM, respectively. Also, the Ratio IC50 in series [5] is > 5.17. Besides, in series [8], the ORAC value (Trolox equivalents) was determined as 3.55. Further, the inhibition in series [3] came to 4.71%; in series [14] it was 43%; in series [15] it was 47%. Besides, the results for the Activity entry in [10] and in series [11] were “Non-toxic” and “Toxic”, respectively. The result in series [12] was Active.
Consider `CN1c2ccc(OC(=O)NCc3ccccc3)cc2CN2CCc3c([nH]c4ccccc34)C21` (stereo not given), for which the IC50 in [1] is 2.15 µM; in series [2] it was > 10 µM. Moreover, the Ratio IC50 in [5] was > 4.65. Moreover, the values for the inhibition in series [3] and in series [4] were 5.67% and 34%, respectively.
Take `CCCCCCCNC(=O)Oc1ccc2c(c1)C(=O)N1CCc3c([nH]c4ccccc34)C1N2C` (stereo not given): the ORAC value (Trolox equivalents) in series [8] was found to be 0.32. In addition, the Activity entry in [16] is reported as “Toxic”. Besides, the outcome in series [12] was Active.
